Active and inactive are the calls of the source. The calls are words filed in the database; no cut-off is given here.
Key:
D(2) dopamine receptor = D(2) dopamine receptor (Rattus norvegicus, UniProt P61169); experiment: Binding affinity at Dopamine receptor D2 in rat corpus striatum by displacing [3H]-spiperone.; type: tissue-based
Summary of the method: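 Washed membranes from male Sprague-Dawley rat corpora striata were preincubated 10 min at 37 °C in Hepes-KOH pH 7.4 buffer with NaCl, KCl, CaCl2, MgCl2, ascorbic acid and 10 μM pargyline. 20-50 μg protein was incubated with 100 pM [3H]spiperone for 15 min at 37 °C, in duplicate. Nonspecific binding was defined with 10 μM D-(+)-butaclamol. IC50 came from log-probit linear regression over 3-5 concentrations.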

Rattus norvegicus [1] = experiment: Effective oral dose that conditioned avoidance response in rat; type: functional
Summary of the method: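 On day 10, trained rats (groups of 5-10) were given drug or vehicle by oral gavage and tested at the time of maximal activity. Responses over 30 min (11 trials at 3-min intervals) were pooled across dose levels to calculate the dose suppressing avoidance in 50% of animals (ED50).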

Rattus norvegicus [2] = experiment: Effective oral dose that produce reversal of trifluoperazine-induced catalepsy in rat; type: functional
Rattus norvegicus [3] = species: Rattus norvegicus; experiment: Maximum effective dose that causes vogel anticonflict effect when given through oral route; IA=Inactive; type: functional, organism-based
Summary of the method: (§1)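 Reverse day-night cycled rats were water deprived 24 h, bottle trained for 15 min, then deprived a further 23.5 h. Compound was given orally before testing, and licks were counted, with brief grid shocks after a set lick number. Activity meant more licking than controls (Student's t test, p < 0.05). Maximum dose examined was 20 mg/kg.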

Rattus norvegicus [4] = species: Rattus norvegicus; experiment: Maximum effective dose that causes vogel anticonflict effect when given through oral route; type: functional; conditions: read-out: MED; summary of the method: as §1
Rattus norvegicus [5] = experiment: Induction of serotonin syndrome when given po
Rattus norvegicus [6] = experiment: Inhibition of dorsal raphe neuron firing when given iv; type: functional
Rattus norvegicus [7] = species: Rattus norvegicus; experiment: Inhibition of induced serotonin syndrome; IA=Inactive; type: functional, organism-based
Rattus norvegicus [8] = species: Rattus norvegicus; experiment: Inhibition of dorsal raphe neuron firing; type: functional

Sequence of D(2) dopamine receptor (P61169 whole entry): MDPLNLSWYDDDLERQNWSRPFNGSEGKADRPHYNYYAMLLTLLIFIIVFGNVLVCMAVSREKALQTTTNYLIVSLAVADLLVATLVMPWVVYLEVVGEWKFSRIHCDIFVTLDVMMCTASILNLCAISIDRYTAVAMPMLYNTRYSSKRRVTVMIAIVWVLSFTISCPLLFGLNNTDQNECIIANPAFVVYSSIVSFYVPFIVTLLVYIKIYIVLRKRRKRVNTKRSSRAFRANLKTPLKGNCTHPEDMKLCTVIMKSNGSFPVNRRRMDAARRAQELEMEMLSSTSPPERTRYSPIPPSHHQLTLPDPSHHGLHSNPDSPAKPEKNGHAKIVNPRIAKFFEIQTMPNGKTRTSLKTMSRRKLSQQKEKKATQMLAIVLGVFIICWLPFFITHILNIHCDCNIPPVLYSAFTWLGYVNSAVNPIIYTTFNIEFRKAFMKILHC

| SMILES | IC50 (D(2) dopamine receptor) [µM] | ED50 (Rattus norvegicus [1]) [mg/kg] | ED50 (Rattus norvegicus [2]) [mg/kg] | MED (Rattus norvegicus [3]) | minimal effective dose (Rattus norvegicus [4]) [mg/kg] | ED50 (Rattus norvegicus [5]) [mg/kg] | ED50 (Rattus norvegicus [6]) [mg/kg] | ED50 (Rattus norvegicus [7]) | ED50 (Rattus norvegicus [8]) [mg/kg] |
| --- | --- | --- | --- | --- | --- | --- | --- | --- | --- |
| O=C1c2cc(Cl)c(Cl)cc2C(=O)N1CCCCN1CCN(c2ncccn2)CC1 | > 1 | > 100 |  |  |  |  |  |  |  |
| Cl.N#Cc1cccnc1N1CCN(CCCCN2C(=O)CC3(CCCc4ccccc43)C2=O)CC1 (stereo not given) | 0.31 | 100 | > 20 |  |  |  |  |  |  |
| O=C1c2ccccc2C(=O)N1CCCCN1CCN(c2ncccn2)CC1 | > 1 | 65 | 20 | inactive |  |  |  |  |  |
| CC1(c2ccc(F)cc2)CC(=O)N(CCCCN2CCN(c3ncccc3C#N)CC2)C1=O (stereo not given) | 0.71 | 100 | 20 | inactive |  |  |  |  |  |
| CC1(C)CC(=O)N(CCCCN2CCN(c3ncccn3)CC2)C(=O)C1.Cl [GEPIRONE HYDROCHLORIDE] |  | 53 | 6.5 |  | 1 | 17.1 | 0.025 |  |  |
| O=C1CC(c2ccccc2)(c2ccccc2)C(=O)N1CCCCN1CCN(c2ncccn2)CC1 | > 1 | > 100 | > 20 |  | 10 |  |  |  |  |
| CC1(c2ccc(F)cc2)CC(=O)N(CCN2CCN(c3ncccn3)CC2)C1=O (stereo not given) | > 1 | > 100 | > 20 |  |  |  |  |  |  |
| N#Cc1cccnc1N1CCN(CCCCN2C(=O)CC(c3ccccc3)(c3ccccc3)C2=O)CC1 | > 1 | > 100 | > 20 |  |  |  |  |  |  |
| Cl.N#Cc1cccnc1N1CCN(CCCCN2C(=O)c3ccc([N+](=O)[O-])cc3C2=O)CC1 | > 1 | 78 | > 20 |  |  |  |  |  |  |
| Cl.O=C1CC2(CCCc3ccccc32)C(=O)N1CCCCN1CCN(c2ncccn2)CC1 (stereo not given) | > 1 | 50 | > 20 | inactive |  |  |  |  |  |
| O=C1c2c(Cl)c(Cl)c(Cl)c(Cl)c2C(=O)N1CCCCN1CCN(c2ncccn2)CC1 | > 1 | > 100 | > 20 |  |  |  |  |  |  |
| O=C1CC(c2ccccc2)(c2ccccc2)C(=O)N1CCCCN1CCN(c2nsc3ccccc23)CC1 | 0.23 | > 100 | > 20 |  |  |  |  |  |  |
| CC1(c2ccc(F)cc2)CC(=O)N(CCCCN2CCN(c3nsc4ccccc34)CC2)C1=O (stereo not given) | 0.12 | 100 | > 20 |  |  |  |  |  |  |
| Cl.O=C1CC2(CCCC2)CC(=O)N1CCCCN1CCN(c2ncccn2)CC1 [BUSPIRONE HYDROCHLORIDE] |  |  | 3.6 |  | 1 |  |  | inactive | 0.01 |
| Cl.O=C1CC2(CCc3ccccc3C2)C(=O)N1CCCCN1CCN(c2ncccn2)CC1 (stereo not given) | 0.54 | 58 | 13 |  | 5 |  |  |  |  |
| Cl.O=C1C2CC=CCC2C(=O)N1CCCCN1CCN(c2ncccn2)CC1 (stereo not given) | > 1 | > 100 |  |  |  |  |  |  |  |
| CSc1nc(N2CCN(CCCCN3C(=O)c4ccccc4C3=O)CC2)ncc1F.Cl | > 1 | > 100 | > 20 |  |  |  |  |  |  |
| CC1(c2ccc(F)cc2)CC(=O)N(CCCCN2CCN(c3ncccn3)CC2)C1=O (stereo not given) | > 1 | 56 | 11 | inactive |  |  |  |  |  |
| Cc1ccc(S(=O)(=O)O)cc1.O=C1CC2(CCCc3ccccc32)C(=O)N1CCCCN1CCN(c2nsc3ccccc23)CC1 (stereo not given) |  | > 100 | > 20 |  |  |  |  |  |  |
| O=C1c2ccc([N+](=O)[O-])cc2C(=O)N1CCCCN1CCN(c2ncccn2)CC1 | > 1 | 75 | > 20 |  |  |  |  |  |  |
| CC1(c2ccc(F)cc2)CC(=O)N(CCCN2CCN(c3ncccn3)CC2)C1=O (stereo not given) | > 1 | > 100 | > 20 |  |  |  |  |  |  |
| CC1(c2ccccc2)CC(=O)N(CCCCN2CCN(c3ncccn3)CC2)C1=O.Cl (stereo not given) | > 1 | 60 |  |  |  |  |  |  |  |
| Cl.O=C1CC2(CCc3ccccc32)C(=O)N1CCCCN1CCN(c2ncccn2)CC1 (stereo not given) | 1.3 | 54 | 11.5 | inactive |  |  |  |  |  |

Reference: ChEMBL document CHEMBL1123465, “Buspirone analogues. 2. Structure-activity relationships of aromatic imide derivatives” (J Med Chem, 1986)
